One data set deals with Trypanosoma cruzi. Briefly: Growth inhibition of trypomastigote form of Trypanosoma cruzi Y infected in human U2OS cells at 50 uM measured after 72 hrs by DRAQ5 DNA dye based confocal microscopic analysis relative to control. The format is organism-based. To be noted: Trypanosoma cruzi, Y, U2OS, read-out: GI.
The subject of data set [1] is Trypanosoma brucei. Kind of data set: Inhibition of PTR1 in Trypanosoma brucei bloodstream forms assessed as potentiation of methotrexate-induced parasitic cell growth inhibition at 10 uM measured after 72 hrs by resazurin-based fluorescence assay (reference value: 19 +/- 6%). Summed up:
(§1)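 Bloodstream-form T. brucei resazurin assay: 72 h at 37 °C, 5% CO₂, then fluorescence at ex 540/em 620 nm. Benzothiazole was tested at 10 μM alone and with 4 μM methotrexate. The index is the combination's activity divided by the sum of the activities of 10 μM benzothiazole and 4 μM methotrexate given separately.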
Background: Resazurin is reduced to fluorescent resorufin, in cell work by metabolically active cells.

Data set [2] deals with Trypanosoma brucei. Briefly: Inhibition of PTR1 in Trypanosoma brucei bloodstream forms assessed as potentiation of methotrexate-induced parasitic cell growth inhibition by measuring potentiation index at 10 uM measured after 72 hrs by resazurin-based fluorescence assay relative to control (methotrexate). In kind it is functional. Put shortly: as §1
Data set [3] has as its target Voltage-gated inwardly rectifying potassium channel KCNH2 (Homo sapiens, UniProt Q12809). Kind of data set: Displacement of Tracer Red from human ERG by fluorescence polarization assay.
The next data set deals with Cytochrome P450 2C9 (Homo sapiens, UniProt P11712). Kind of data set: Inhibition of human CYP2C9 expressed in baculovirus infected insect cells using beetle D-luciferin as substrate preincubated for 30 mins followed by NADPH addition and measured after 30 mins by CYP450-Glo assay.
The target of a further data set is Cytochrome P450 2C19 (Homo sapiens, UniProt P33261). Kind of data set: Inhibition of human CYP2C19 expressed in baculovirus infected insect cells using beetle D-luciferin as substrate preincubated for 30 mins followed by NADPH addition and measured after 30 mins by CYP450-Glo assay.
The target of another data set is Cytochrome P450 2D6 (Homo sapiens, UniProt P10635). Briefly: Inhibition of human CYP2D6 expressed in baculovirus infected insect cells using beetle D-luciferin as substrate preincubated for 30 mins followed by NADPH addition and measured after 30 mins by CYP450-Glo assay.
A further data set deals with Cytochrome P450 3A4 (Homo sapiens, UniProt P08684). Briefly: Inhibition of human CYP3A4 expressed in baculovirus infected insect cells using beetle D-luciferin as substrate preincubated for 30 mins followed by NADPH addition and measured after 30 mins by CYP450-Glo assay.
Data set [4] is described as follows: Cytotoxicity against human A549 cells after 48 hrs by Celltiter-glo assay. In kind it is cell-based.
The test system of another data set is hERG. Briefly: Selectivity index ratio of IC50 for human ERG to EC50 for growth inhibition of Trypanosoma brucei bloodstream forms. The format is toxicity. The settings on record: read-out: Ratio IC50/EC50.
Data set [5] in a line: Thermodynamic solubility of the compound in pure water after 24 hrs by spectrophotometric method. In kind it is physicochemical. The settings on record: read-out: Therm_solubility. Put shortly:
(§2)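 Over-saturated suspensions (theoretical maximum 100 µg/mL) in water, PBS, PBS + 10% DMSO or PBS + 50% DMSO were stirred at 1200 rpm for 24 h at 25 °C. They were filtered at 0.2 µm and diluted 1:1 with ACN. Concentration was quantified by UV using a molar extinction coefficient determined at 340 nm.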

Data set [6] is described as follows: Thermodynamic solubility of the compound in phosphate buffered saline after 24 hrs by spectrophotometric method. The format is physicochemical. The settings on record: read-out: Therm_solubility. Summed up:
as §2

Data set [7] can be described thus: Thermodynamic solubility of the compound in phosphate buffered saline/10%DMSO after 24 hrs by spectrophotometric method. In kind it is physicochemical. The settings on record: read-out: Therm_solubility. Summed up:
as §2

A short description of data set [8]: Thermodynamic solubility of the compound in phosphate buffered saline/50%DMSO after 24 hrs by spectrophotometric method. In kind it is physicochemical. The settings on record: read-out: Therm_solubility. Summed up:
as §2

Data set [9] is described as follows: Selectivity index ratio of IC50 for mitochondrial toxicity in human 786-O cells to EC50 for growth inhibition of Trypanosoma brucei bloodstream forms. In kind it is cell-based. To be noted: read-out: Ratio IC50/EC50.
Data set [10] in a line: Selectivity index ratio of NOAEL for human THP1 cells to EC50 for growth inhibition of Trypanosoma brucei bloodstream forms. In kind it is toxicity. The settings on record: read-out: Selectivity Index.
Data set [11] can be described thus: Cmax in BALB/c mouse at 1 mg/kg, iv by LC-MS analysis. In kind it is ADME, organism-based. Details: dose 1 mg/kg, route intravenous. The settings on record: in vivo. Summed up:
(§3)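 Snapshot PK in healthy BALB/c mice. Free compound given in 8% DMSO at 1 mg/kg IV or 20 mg/kg per os; for the formulated arm it was solubilized with hydroxypropyl-β-cyclodextrin (50%) and given at 20 mg/kg per os. Plasma levels were quantified by LC-MS on a C18 column with triple-quadrupole ESI detection in positive ion mode.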

The nature of data set [12]: AUC in BALB/c mouse at 1 mg/kg, iv by LC-MS analysis. In kind it is ADME, organism-based. To be noted: in vivo. Summed up:
as §3

Data set [13] can be described thus: AUC in BALB/c mouse at 20 mg/kg, po co-formulated with hydroxypropyl-beta-cyclodextrin by LC-MS analysis. The format is ADME, organism-based. The settings on record: in vivo. Summed up:
as §3

A short description of data set [14]: Half-life in BALB/c mouse at 1 mg/kg, iv by LC-MS analysis. The format is ADME, organism-based. The settings on record: in vivo. Summed up:
as §3

A short description of data set [15]: Clearance in BALB/c mouse at 20 mg/kg, po by LC-MS analysis. In kind it is ADME, organism-based. To be noted: in vivo. Summed up: as §3
Data set [16] can be described thus: Clearance in BALB/c mouse at 20 mg/kg, po co-formulated with hydroxypropyl-beta-cyclodextrin by LC-MS analysis. To be noted: in vivo. The format is ADME, organism-based. Summed up:
as §3

Data set [17] in a line: Selectivity ratio of IC50 for Leishmania major pteridine reductase 1 to IC50 for N-terminal His-tagged Trypanosoma brucei pteridine reductase 1.

A word on the IC50: it is the concentration at which inhibition is half-maximal. Lower therefore signals greater potency. The term GI50 denotes the concentration that inhibits growth by half. Low values mean greater sensitivity of the cells, high ones lower sensitivity of the cells. As a reminder, the Cmax is the peak of the concentration-time curve. A word on the AUC: it is concentration integrated over time. A word on the half-life: it is how long it takes for the measured level to halve. A high value points to slow loss. In general, CL/F refers to the apparent clearance, not corrected for the fraction that reaches the circulation.

Values after ≈ are worked out from the molar mass of the structure shown.

Chain of Cytochrome P450 2D6 (P10635 whole entry): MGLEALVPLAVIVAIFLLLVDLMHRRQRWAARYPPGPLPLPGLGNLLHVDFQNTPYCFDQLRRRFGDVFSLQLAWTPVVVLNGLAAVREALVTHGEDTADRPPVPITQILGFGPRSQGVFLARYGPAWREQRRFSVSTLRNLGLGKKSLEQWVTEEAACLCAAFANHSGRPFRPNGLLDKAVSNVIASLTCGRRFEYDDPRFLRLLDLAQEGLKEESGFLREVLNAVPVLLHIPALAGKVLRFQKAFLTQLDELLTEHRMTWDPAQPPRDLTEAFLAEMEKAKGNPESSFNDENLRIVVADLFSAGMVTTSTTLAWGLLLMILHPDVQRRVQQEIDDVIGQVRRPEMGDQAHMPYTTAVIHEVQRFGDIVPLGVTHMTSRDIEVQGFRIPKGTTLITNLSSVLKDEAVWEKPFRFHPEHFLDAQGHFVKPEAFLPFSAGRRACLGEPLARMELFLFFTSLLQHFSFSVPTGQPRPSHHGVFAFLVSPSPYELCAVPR
Chain of Cytochrome P450 3A4 (P08684 whole entry): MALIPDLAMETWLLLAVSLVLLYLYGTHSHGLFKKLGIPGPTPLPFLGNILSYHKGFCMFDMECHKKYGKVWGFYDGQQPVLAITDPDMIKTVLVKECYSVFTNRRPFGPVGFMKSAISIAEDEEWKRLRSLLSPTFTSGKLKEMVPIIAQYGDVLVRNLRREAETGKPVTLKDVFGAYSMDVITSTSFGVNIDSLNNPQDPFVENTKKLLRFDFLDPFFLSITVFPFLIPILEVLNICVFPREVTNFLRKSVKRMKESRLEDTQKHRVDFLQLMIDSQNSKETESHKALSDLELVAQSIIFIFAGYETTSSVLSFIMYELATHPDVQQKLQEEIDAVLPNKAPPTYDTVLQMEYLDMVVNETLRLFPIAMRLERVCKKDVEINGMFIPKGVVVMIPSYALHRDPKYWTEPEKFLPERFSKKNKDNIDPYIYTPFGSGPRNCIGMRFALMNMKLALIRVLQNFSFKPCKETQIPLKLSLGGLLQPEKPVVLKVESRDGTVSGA
Chain of Voltage-gated inwardly rectifying potassium channel KCNH2 (Q12809 whole entry): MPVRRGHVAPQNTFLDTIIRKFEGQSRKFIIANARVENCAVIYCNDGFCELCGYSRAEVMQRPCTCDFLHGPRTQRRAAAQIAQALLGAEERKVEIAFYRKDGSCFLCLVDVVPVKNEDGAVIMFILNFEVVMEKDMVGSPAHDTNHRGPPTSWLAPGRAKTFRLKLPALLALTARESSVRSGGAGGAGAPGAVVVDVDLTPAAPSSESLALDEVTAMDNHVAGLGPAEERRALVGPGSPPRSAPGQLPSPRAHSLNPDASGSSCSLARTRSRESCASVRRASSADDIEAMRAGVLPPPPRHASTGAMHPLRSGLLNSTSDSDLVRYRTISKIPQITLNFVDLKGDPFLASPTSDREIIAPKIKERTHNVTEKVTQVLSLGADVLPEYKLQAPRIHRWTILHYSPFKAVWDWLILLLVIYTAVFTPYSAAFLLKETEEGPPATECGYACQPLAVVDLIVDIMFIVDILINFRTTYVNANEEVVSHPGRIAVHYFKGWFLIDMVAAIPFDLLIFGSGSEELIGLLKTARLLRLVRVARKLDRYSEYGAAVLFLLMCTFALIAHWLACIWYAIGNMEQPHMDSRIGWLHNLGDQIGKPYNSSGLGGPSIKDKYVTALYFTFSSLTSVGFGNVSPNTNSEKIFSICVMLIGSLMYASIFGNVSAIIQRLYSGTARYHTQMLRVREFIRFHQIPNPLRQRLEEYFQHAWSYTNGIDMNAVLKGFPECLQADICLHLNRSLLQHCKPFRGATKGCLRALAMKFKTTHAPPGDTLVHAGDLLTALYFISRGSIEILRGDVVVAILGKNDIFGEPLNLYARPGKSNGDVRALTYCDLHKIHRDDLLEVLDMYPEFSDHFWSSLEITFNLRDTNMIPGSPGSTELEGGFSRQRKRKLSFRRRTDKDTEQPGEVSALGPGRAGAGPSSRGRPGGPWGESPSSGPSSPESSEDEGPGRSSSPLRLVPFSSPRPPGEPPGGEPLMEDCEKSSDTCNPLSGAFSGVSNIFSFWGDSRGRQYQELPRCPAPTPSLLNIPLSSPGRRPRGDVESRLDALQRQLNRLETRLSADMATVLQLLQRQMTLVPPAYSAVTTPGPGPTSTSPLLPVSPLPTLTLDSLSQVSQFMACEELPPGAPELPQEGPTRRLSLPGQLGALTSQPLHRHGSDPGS
Chain of Cytochrome P450 2C19 (P33261 whole entry): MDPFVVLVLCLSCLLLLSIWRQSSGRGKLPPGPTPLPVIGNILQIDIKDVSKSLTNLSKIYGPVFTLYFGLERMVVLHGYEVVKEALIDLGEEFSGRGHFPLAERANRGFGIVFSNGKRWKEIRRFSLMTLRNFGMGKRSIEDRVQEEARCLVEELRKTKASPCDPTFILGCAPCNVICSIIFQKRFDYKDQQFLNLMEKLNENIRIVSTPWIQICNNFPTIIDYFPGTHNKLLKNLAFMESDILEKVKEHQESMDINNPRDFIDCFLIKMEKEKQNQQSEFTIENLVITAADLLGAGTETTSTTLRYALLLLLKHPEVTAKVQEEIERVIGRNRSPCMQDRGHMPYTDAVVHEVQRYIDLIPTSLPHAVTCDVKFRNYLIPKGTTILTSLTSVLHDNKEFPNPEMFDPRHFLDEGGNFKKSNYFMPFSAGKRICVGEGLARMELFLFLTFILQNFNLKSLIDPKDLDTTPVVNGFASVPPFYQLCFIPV
Chain of Cytochrome P450 2C9 (P11712 whole entry): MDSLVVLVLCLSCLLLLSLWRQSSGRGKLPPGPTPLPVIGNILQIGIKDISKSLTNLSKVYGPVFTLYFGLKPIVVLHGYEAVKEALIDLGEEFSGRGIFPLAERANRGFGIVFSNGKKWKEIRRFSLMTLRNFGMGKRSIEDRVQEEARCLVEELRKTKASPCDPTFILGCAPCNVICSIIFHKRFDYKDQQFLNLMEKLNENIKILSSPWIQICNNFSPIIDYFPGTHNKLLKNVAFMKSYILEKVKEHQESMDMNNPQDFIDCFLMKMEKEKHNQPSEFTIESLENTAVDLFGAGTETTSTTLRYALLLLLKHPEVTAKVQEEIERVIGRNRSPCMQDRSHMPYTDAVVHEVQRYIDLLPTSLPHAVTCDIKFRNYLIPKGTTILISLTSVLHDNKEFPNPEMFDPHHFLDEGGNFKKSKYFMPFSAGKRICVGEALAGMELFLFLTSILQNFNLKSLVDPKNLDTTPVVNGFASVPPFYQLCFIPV

On to `Nc1nc2ccc(C(=O)NCc3ccccc3)cc2s1`, for which the inhibition at 50 µM with Trypanosoma cruzi worked out at 51.3%. Further, in the data set on Trypanosoma brucei [1], the growth inhibition (GI) was 30%. For the same molecule, the Ratio in the data set with Trypanosoma brucei [2] was 1.6. Besides, the IC50 was above 25 µM in data set [3]; above 25 µM on Cytochrome P450 2C9; above 25 µM against Cytochrome P450 2C19; 10 to 25 µM on Cytochrome P450 2D6; above 25 µM at Cytochrome P450 3A4. Besides, in data set [4], the concentration for 50% growth inhibition (GI50) at 48 h was above 25 µM. Also, the selectivity ratio (in the data set with hERG; in data set [9]; in data set [10]) was above 10 throughout. In addition, the solubility thermodynamic at 24 h in data set [5] is 0.0131 mg/mL (≈ 46.3 µM); in data set [6], 0.0109 mg/mL (≈ 38.6 µM); in data set [7] it was above 0.1 mg/mL; in [8] it was above 0.1 mg/mL. The maximum concentration (Cmax) in data set [11] stood at 1.63 µg/mL. The exposure (AUC) in [12] came to 1.057 µg·h/mL; in data set [13], 7.93 µg·h/mL. In addition, in data set [14], the half-life is 3.45 h. The apparent clearance CL/F in data set [15] came out at 4.08 L/h/kg; in [16], 2.46 L/h/kg. In addition, the Ratio IC50 in data set [17] lay in the range of 2 to 100.
